Source: ChEMBL document CHEMBL1156266, “Antisense oligonucleotides containing conformationally constrained 2',4'-(N-methoxy)aminomethylene and 2',4'-aminooxymethylene and 2'-O,4'-C-aminomethylene bridged nucleoside analogues show improved potency in animal models” (J Med Chem, 2010)
Activity calls are given as the source filed them. The calls are words filed in the database; no cut-off is given here.

Legend:
Mus musculus [1] = assay: Toxicity in BALB/c mouse assessed as increase in liver weight at 0.5 to 14.6 mg/kg, ip administered twice a week for 3 weeks measured after 72 hrs of last dose; assay type: organism-based; set-up: dose 0.5-14.6 mg/kg, route intraperitoneal; conditions: in vivo
Method in brief: (§1)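 Male Balb/c mice, ip ASO in PBS twice weekly for 3 weeks at four dose levels. Body weight recorded before each dose. Killed 3 days after last dose. Organ weights normalized to body weight, expressed relative to the saline-treated group.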

Mus musculus [2] = assay: Toxicity in BALB/c mouse assessed as effect on body weight at 0.5 to 14.6 mg/kg, ip administered twice a week for 3 weeks measured after 72 hrs of last dose; assay type: organism-based; set-up: dose 0.5-14.6 mg/kg, route intraperitoneal; conditions: in vivo; method in brief: as §1
Mus musculus [3] = assay: Reduction in PTEN mRNA expression in ip dosed BALB/c mouse liver administered twice a week for 3 weeks measured after 72 hrs of last dose by RT-PCR analysis; assay type: functional
Method in brief: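 Male Balb/c mice, 6-week-old, ASO in PBS ip twice weekly for 3 weeks, four dose levels. Killed 72 h after last dose. Liver homogenized in guanidine isothiocyanate buffer, RNA column-purified. PTEN RNA by fluorescence qRT-PCR, normalized to cyclophilin A. Errors are SD.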

[4] = Reduction in PTEN mRNA expression in mouse bEND.3 cells after 24 hrs by qRT-PCR analysis; assay type: functional, cell-based; conditions: for IC50: BEND3, 24 h
Method in brief: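 bEnd.3 cells in DMEM/10% FBS, seeded at 1 × 10^4 cells/well the day before. Transfected 4 h at 37 °C with Lipofectin 3 μg/mL in OptiMEM, eight 1:2 dilutions (40 nM to 312.5 pM), then refed with complete medium for 24 h. PTEN RNA by qRT-PCR, normalized to cyclophilin A, as % untreated control. Triplicate plates. IC50 from sigmoidal fit, top 100%, bottom 0%.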

Liver = assay: Drug level in BALB/c mouse liver assessed per gram of tissue at 37 mg/kg, ip administered once a week for 3 weeks measured after 72 hrs of last dose; assay type: ADME, organism-based; set-up: dose 37 mg/kg, route intraperitoneal; conditions: in vivo
Mus musculus [5] = assay: Hepatotoxicity in BALB/c mouse assessed as increase in liver ALT level at 0.5 to 14.6 mg/kg, ip administered twice a week for 3 weeks measured after 72 hrs of last dose; assay type: toxicity, organism-based; set-up: dose 0.5-14.6 mg/kg, route intraperitoneal; conditions: in vivo
Method in brief: (§2)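 Male 6-week-old Balb/c mice dosed ip in PBS twice weekly for 3 weeks: 0.7–23 mg/kg (four levels) or 0.5–14.6/14.8 mg/kg. Killed 72 h after final dose. Plasma from cardiac-puncture blood, ALT on clinical bioanalyzer. Errors are SD.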

Nucleic Acid = assay: Binding affinity to mouse PTEN mRNA assessed as melting temperature at 4 uM by thermal denaturation assay; assay type: nucleic-acid assay
Method in brief: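 Duplex with complementary length-matched RNA; UV absorbance versus temperature curves in 100 mM Na+, 10 mM phosphate, 0.1 mM EDTA, 4 μM each strand. Tm is the average of two experiments.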

Mus musculus [6] = assay: Hepatotoxicity in BALB/c mouse assessed as liver ALT level at 0.7 to 23 mg/kg, ip administered twice a week for 3 weeks measured after 72 hrs of last dose; assay type: toxicity, organism-based; set-up: dose 0.7-23 mg/kg, route intraperitoneal; conditions: in vivo; method in brief: as §2
Mus musculus [7] = assay: Toxicity in BALB/c mouse assessed as effect on liver weight at 0.7 to 23 mg/kg, ip administered twice a week for 3 weeks measured after 72 hrs of last dose; assay type: organism-based; set-up: dose 0.7-23 mg/kg, route intraperitoneal; conditions: in vivo; method in brief: as §1
Mus musculus [8] = assay: Toxicity in BALB/c mouse assessed as effect on kidney weight at 0.7 to 23 mg/kg, ip administered twice a week for 3 weeks measured after 72 hrs of last dose; assay type: organism-based; set-up: dose 0.7-23 mg/kg, route intraperitoneal; conditions: in vivo; method in brief: as §1
Mus musculus [9] = assay: Toxicity in BALB/c mouse assessed as effect on body weight at 0.7 to 23 mg/kg, ip administered twice a week for 3 weeks measured after 72 hrs of last dose; assay type: organism-based; set-up: dose 0.7-23 mg/kg, route intraperitoneal; conditions: in vivo; method in brief: as §1
Mus musculus [10] = assay: Toxicity in BALB/c mouse assessed as effect on liver weight at 0.5 to 14.8 mg/kg, ip administered twice a week for 3 weeks measured after 72 hrs of last dose; assay type: organism-based; set-up: dose 0.5-14.8 mg/kg, route intraperitoneal; conditions: in vivo; method in brief: as §1
Mus musculus [11] = assay: Toxicity in BALB/c mouse assessed as effect on kidney weight at 0.5 to 14.8 mg/kg, ip administered twice a week for 3 weeks measured after 72 hrs of last dose; assay type: organism-based; set-up: dose 0.5-14.8 mg/kg, route intraperitoneal; conditions: in vivo; method in brief: as §1
Mus musculus [12] = assay: Toxicity in BALB/c mouse assessed as effect on body weight at 0.5 to 14.8 mg/kg, ip administered twice a week for 3 weeks measured after 72 hrs of last dose; assay type: organism-based; set-up: dose 0.5-14.8 mg/kg, route intraperitoneal; conditions: in vivo; method in brief: as §1
Mus musculus [13] = assay: Toxicity in BALB/c mouse assessed as increase in spleen weight at 0.5 to 14.8 mg/kg, ip administered twice a week for 3 weeks measured after 72 hrs of last dose; assay type: organism-based; set-up: dose 0.5-14.8 mg/kg, route intraperitoneal; conditions: in vivo; method in brief: as §1
Mus musculus [14] = assay: Reduction in PTEN mRNA expression in BALB/c mouse liver at 37 mg/kg, ip administered once a week for 3 weeks measured after 72 hrs of last dose by RT-PCR analysis; assay type: functional, organism-based; set-up: dose 37 mg/kg
Mus musculus [15] = assay: Hepatotoxicity in BALB/c mouse assessed as liver ALT level at 0.5 to 14.8 mg/kg, ip administered twice a week for 3 weeks measured after 72 hrs of last dose; assay type: toxicity, organism-based; set-up: dose 0.5-14.8 mg/kg, route intraperitoneal; conditions: in vivo; method in brief: as §2

| SMILES | Activity (Mus musculus [1]) | Activity (Mus musculus [2]) | ED50 (Mus musculus [3]) [mg/kg] | IC50 [4] [nM] | Drug uptake (Liver) [µg/g] | Activity (Mus musculus [5]) | Tm (Nucleic Acid) [°C] | Activity [4] | Activity (Mus musculus [6]) | Activity (Mus musculus [7]) | Activity (Mus musculus [8]) | Activity (Mus musculus [9]) | Activity (Mus musculus [10]) | Activity (Mus musculus [11]) | Activity (Mus musculus [12]) | Activity (Mus musculus [13]) | Activity (Mus musculus [3]) | Activity (Mus musculus [14]) | Activity (Mus musculus [15]) |
| --- | --- | --- | --- | --- | --- | --- | --- | --- | --- | --- | --- | --- | --- | --- | --- | --- | --- | --- | --- |
| Cc1cn([C@@H]2O[C@]3(CO)CO[C@@H]2[C@@H]3OP(O)(=S)OC[C@]23CC([C@H](n4cc(C)c(=O)[nH]c4=O)O2)[C@@H]3OP(O)(=S)OC[C@H]2O[C@@H](n3cc(C)c(=O)[nH]c3=O)C[C@@H]2OP(O)(=S)OC[C@H]2O[C@@H](n3cnc4c(N)ncnc43)[C@H](O)[C@@H]2OP(O)(=S)OC[C@H]2O[C@@H](n3cnc4c(=O)[nH]c(N)nc43)[C@H](O)[C@@H]2OP(O)(=S)OC[C@H]2O[C@@H](n3ccc(N)nc3=O)[C@H](O)[C@@H]2OP(O)(=S)OC[C@H]2O[C@@H](n3cnc4c(N)ncnc43)[C@H](O)[C@@H]2OP(O)(=S)OC[C@H]2O[C@@H](n3ccc(N)nc3=O)[C@H](O)[C@@H]2OP(O)(=S)OC[C@H]2O[C@@H](n3cc(C)c(=O)[nH]c3=O)C[C@@H]2OP(O)(=S)OC[C@H]2O[C@@H](n3cnc4c(=O)[nH]c(N)nc43)[C@H](O)[C@@H]2OP(O)(=S)OC[C@H]2O[C@@H](n3cnc4c(=O)[nH]c(N)nc43)[C@H](O)[C@@H]2OP(O)(=S)OC[C@H]2O[C@@H](n3ccc(N)nc3=O)[C@H](O)[C@@H]2OP(O)(=S)OC[C@]23CO[C@@H]([C@H](n4cc(C)c(N)nc4=O)O2)[C@@H]3OP(O)(=S)OC[C@]23CC([C@H](n4cc(C)c(=O)[nH]c4=O)O2)[C@@H]3O)c(=O)nc1N (stereo not given in full) | Toxic | Toxic | 3 | 1.3 | 30 | Toxic |  |  |  |  |  |  |  |  |  |  |  |  |  |
| COCCO[C@@H]1[C@H](OP(O)(=S)OC[C@H]2O[C@@H](n3cc(C)c(=O)[nH]c3=O)C[C@@H]2OP(O)(=S)OC[C@H]2O[C@@H](n3cnc4c(=O)[nH]c(N)nc43)[C@H](OCCOC)[C@@H]2OP(O)(=S)OC[C@H]2O[C@@H](n3cc(C)c(N)nc3=O)[C@H](OCCOC)[C@@H]2OP(O)(=S)OC[C@H]2O[C@@H](n3cc(C)c(=O)[nH]c3=O)C[C@@H]2OP(O)(=S)OC[C@H]2O[C@@H](n3cnc4c(N)ncnc43)[C@H](O)[C@@H]2OP(O)(=S)OC[C@H]2O[C@@H](n3cnc4c(=O)[nH]c(N)nc43)[C@H](O)[C@@H]2OP(O)(=S)OC[C@H]2O[C@@H](n3cc(C)c(N)nc3=O)C[C@@H]2OP(O)(=S)OC[C@H]2O[C@@H](n3cc(C)c(N)nc3=O)C[C@@H]2OP(O)(=S)OC[C@H]2O[C@@H](n3cc(C)c(=O)[nH]c3=O)C[C@@H]2OP(O)(=S)OC[C@H]2O[C@@H](n3cc(C)c(N)nc3=O)C[C@@H]2OP(O)(=S)OC[C@H]2O[C@@H](n3cc(C)c(=O)[nH]c3=O)C[C@@H]2OP(O)(=S)OC[C@H]2O[C@@H](n3cnc4c(=O)[nH]c(N)nc43)[C@H](O)[C@@H]2OP(O)(=S)OC[C@H]2O[C@@H](n3cnc4c(=O)[nH]c(N)nc43)[C@H](O)[C@@H]2OP(O)(=S)OC[C@H]2O[C@@H](n3cnc4c(N)ncnc43)[C@H](O)[C@@H]2OP(O)(=S)OC[C@H]2O[C@@H](n3cc(C)c(=O)[nH]c3=O)C[C@@H]2OP(O)(=S)OC[C@H]2O[C@@H](n3cc(C)c(=O)[nH]c3=O)C[C@@H]2OP(O)(=S)OC[C@H]2O[C@@H](n3cc(C)c(=O)[nH]c3=O)C[C@@H]2OP(O)(=S)OC[C@H]2O[C@@H](n3cnc4c(=O)[nH]c(N)nc43)[C@H](OCCOC)[C@@H]2OP(O)(=S)OC[C@H]2O[C@@H](n3cnc4c(N)ncnc43)[C@H](OCCOC)[C@@H]2O)[C@@H](CO)O[C@H]1n1cc(C)c(N)nc1=O (stereo not given in full) |  |  | 10 | 1 |  |  | 67.9 | Dose-dependent effect | Non-toxic | Non-toxic | Non-toxic | Non-toxic |  |  |  |  |  |  |  |
| Cc1cn([C@@H]2O[C@]3(CO)CN(C)O[C@@H]2[C@@H]3OP(O)(=S)OC[C@]23CN(C)O[C@@H]([C@H](n4cc(C)c(=O)[nH]c4=O)O2)[C@@H]3OP(O)(=S)OC[C@H]2O[C@@H](n3cc(C)c(=O)[nH]c3=O)C[C@@H]2OP(O)(=S)OC[C@H]2O[C@@H](n3cnc4c(N)ncnc43)[C@H](O)[C@@H]2OP(O)(=S)OC[C@H]2O[C@@H](n3cnc4c(=O)[nH]c(N)nc43)[C@H](O)[C@@H]2OP(O)(=S)OC[C@H]2O[C@@H](n3ccc(N)nc3=O)[C@H](O)[C@@H]2OP(O)(=S)OC[C@H]2O[C@@H](n3cnc4c(N)ncnc43)[C@H](O)[C@@H]2OP(O)(=S)OC[C@H]2O[C@@H](n3ccc(N)nc3=O)[C@H](O)[C@@H]2OP(O)(=S)OC[C@H]2O[C@@H](n3cc(C)c(=O)[nH]c3=O)C[C@@H]2OP(O)(=S)OC[C@H]2O[C@@H](n3cnc4c(=O)[nH]c(N)nc43)[C@H](O)[C@@H]2OP(O)(=S)OC[C@H]2O[C@@H](n3cnc4c(=O)[nH]c(N)nc43)[C@H](O)[C@@H]2OP(O)(=S)OC[C@H]2O[C@@H](n3ccc(N)nc3=O)[C@H](O)[C@@H]2OP(O)(=S)OC[C@]23CN(C)O[C@@H]([C@H](n4cc(C)c(N)nc4=O)O2)[C@@H]3OP(O)(=S)OC[C@]23CN(C)O[C@@H]([C@H](n4cc(C)c(=O)[nH]c4=O)O2)[C@@H]3O)c(=O)nc1N (stereo not given in full) |  |  | 6 | 2.5 |  |  | 58.6 | Dose-dependent effect |  |  |  |  | Non-toxic | Non-toxic | Non-toxic | Toxic | Dose-dependent effect | Active | Non-toxic |
